Measurements as given in ChEMBL document CHEMBL3045170, “Synthesis and biological activity of organotin 4-methyl-1,2,3-thiadiazole-5-carboxylates and benzo[1,2,3]thiadiazole-7-carboxylates” (J Agric Food Chem, 2010).

Key:
Format in all cases: functional
Settings in all cases: for inhibition of growth at 50 µg/mL: 48 h, read-out: GI
Botrytis cinerea = test: Fungicidal activity against Botryotinia fuckeliana assessed as growth inhibition at 50 ug/ml after 2 days
How it was run: (§1)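 Poisoned-plate mycelial growth assay. The test sample was mixed into molten potato dextrose agar in a Petri dish before it set. Fungus was inoculated and incubated at 24-26 °C. Colony spread diameter was measured after 2 days, and percent growth inhibition was calculated relative to the corresponding control plate.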

Fusarium graminearum = test: Fungicidal activity against Fusarium graminearum assessed as growth inhibition at 50 ug/ml after 2 days
How it was run: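 Mycelial growth test on potato dextrose agar (9 mL) in Petri dishes, with the plate mixed thoroughly before setting. Gibberella zeae inoculated and cultured at 24-26 °C. Colony spread diameter measured after 2 days, and growth inhibition calculated relative to the corresponding control.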

[1] = tested on: Botryosphaeria berengeriana; test: Fungicidal activity against Botryosphaeria berengeriana assessed as growth inhibition at 50 ug/ml after 2 days; how it was run: as §1
Mycosphaerella arachidis = test: Fungicidal activity against Mycosphaerella arachidis assessed as growth inhibition at 50 ug/ml after 2 days; how it was run: as §1
Alternaria solani = test: Fungicidal activity against Alternaria solani assessed as growth inhibition at 50 ug/ml after 2 days; how it was run: as §1

Molecule | inhibition of growth at 50 µg/mL (Botrytis cinerea) [%] | inhibition of growth at 50 µg/mL (Fusarium graminearum) [%] | inhibition of growth at 50 µg/mL [1] [%] | inhibition of growth at 50 µg/mL (Mycosphaerella arachidis) [%] | inhibition of growth at 50 µg/mL (Alternaria solani) [%] | growth inhibition (GI) (Botrytis cinerea) [%] | growth inhibition (GI) (Fusarium graminearum) [%] | growth inhibition (GI) [1] [%] | growth inhibition (GI) (Mycosphaerella arachidis) [%] | growth inhibition (GI) (Alternaria solani) [%]
O=C(O)c1cccc2nnsc12 [1,2,3-benzothia-diazole-7-carboxylic acid] | 72.1 | 60.7 | 40.5 | 30.8 | 42.4 | – | – | – | – | –
CCCC1COC(Cn2cncn2)(c2ccc(Cl)cc2Cl)O1 (stereo not given) [PROPICONAZOLE] | 100 | 100 | 100 | 100 | 89.2 | – | – | – | – | –
dibutylstannanediyl dibenzo[d][1,2,3]thiadiazole-7-carboxylate | – | – | – | – | – | 29.7 | 58.3 | 27.3 | 23.1 | 19.8
diethylstannanediyl dibenzo[d][1,2,3]thiadiazole-7-carboxylate | – | – | – | – | – | 43.2 | 50 | 36.7 | 20.5 | 32.3
tributylstannyl benzo[d][1,2,3]thiadiazole-7-carboxylate | – | – | – | – | – | 98.2 | 92.9 | 97.2 | 97.4 | 92.5
tricyclohexylstannyl benzo[d][1,2,3]thiadiazole-7-carboxylate | – | – | – | – | – | 94.1 | 50 | 92.5 | 76.7 | 50
triethylstannyl benzo[d][1,2,3]thiadiazole-7-carboxylate | – | – | – | – | – | 100 | 100 | 100 | 100 | 100
triphenylstannyl benzo[d][1,2,3]thiadiazole-7-carboxylate | – | – | – | – | – | 91.9 | 54.8 | 97.2 | 71.8 | 92.5
